GAA850 FXN act: FXN promoter activators, primary screen, cell-based, luciferase luminescence, HEK293 lucGAA850. HEK293 lucGAA850 FXN promoter luciferase reporter, 24 h; percent of 10 µM SAHA response. activation, % at 6 µM. 0.56% of 360,000 active. AID 540364, 2011;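 active means activation above the average of all compounds screened plus 3 SD, cutoff fixed separately per campaign, cut at about 7.5% in these data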;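 further: 0% = DMSO wells and 100% = 10 µM SAHA wells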
ABCB6 inh MLPCN: ABCB6 transporter inhibitors, primary screen, K562-ABCB6 cells, flow cytometry, MLPCN library; ATP-binding cassette sub-family B member 6 (Homo sapiens), Q9NP58; K562-ABCB6 porphyrin accumulation, 1 h; hits give low values; fluorescence ratio to DMSO, % at 10 µM; 0.19% of 360,000 active; AID 602162, 2011;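 active means fluorescence ratio to DMSO below 75%, the collection mean minus 3 SD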;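 further: signal is porphyrin accumulated inside mitochondria; 100% equals median channel fluorescence of DMSO control wells; lower ratio means ABCB6 inhibition with less porphyrin fluorescence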
STAT3 act: IL-6 driven STAT3 reporter potentiators, primary screen, U3A cells, luciferase, luminescence, MLSCN library | IL-6 STAT3-luciferase reporter; 100% = signal with IL-6 EC80 alone | activation (% of control), % at 5.6 µM | 0.91% of 190,000 active | AID 871, 2007;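 active means activation above the screen-wide mean of compound activation plus 3 SD, cut at about 130% in these data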;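 further: 0% = background luminescence of wells with medium and substrate only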
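Assay system – human STAT1-deficient U3A cells with stable STAT3-luciferase reporter · Also added – IL-6 (33 ng/mL) · Schedule – compound 1 h, then IL-6 6 h at 37 °C · Technique – reporter luminescence signal · Evaluation – % activation versus median of IL-6-stimulated wells · Benchmarks – IL-6-only wells as 100% reference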
AHR act: AHR activators, primary screen, cell-based, luminescence, luciferase reporter, human; AHR-responsive luciferase reporter cells; activation, % at 5 µM; 2.5% of 320,000 active; AID 2796, 2010; in the data active means activation above about 47%;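 further: 0% = vehicle wells and 100% = reference agonist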
* = called active by the depositor; . = no result shown. An excerpt weighted towards active compounds, which were near 3.3% of everything screened.

SMILES | GAA850 FXN act | ABCB6 inh MLPCN | STAT3 act | AHR act
O=C(Cc1cccs1)Nc1nc2c(s1)CCCC2 | -4 | 95 | 91 | 5
CCCn1ncc2c(Nc3ccc(C)c(C)c3)ncnc21 | 3 | 89 | . | 5
Cc1nn(-c2ccccc2)c(C)c1/C=N/NC(=O)c1cc(-c2cccc3ccccc23)n[nH]1 | 1 | 82 | 107 | 29
C=CCNc1sc(C(=O)c2ccc(C)cc2)c(N)c1C#N | 3 | 86 | 108 | 43
c1ccc(-c2cc3ccccc3cn2)cc1 | 3 | 93 | . | 37
CC1CCN(C(C(=O)Nc2ccc3c(c2)OCO3)c2ccccc2)CC1 (stereo not given) | -2 | 95 | . | 48*
O=C(c1cccc(N2C(=O)C3CC=CCC3C2=O)c1)N1CCCc2ccccc21 (stereo not given) | 2 | 94 | 132 | 4
Cc1cc(C(F)(F)F)c2sc(N)nc2n1 | 1 | 92 | 82 | 14
CC(=O)NNC(=O)c1[nH]c2ccc(Cl)cc2c1-c1ccccc1 | 1 | 100 | . | 9
COC1CCCN(C(=O)c2cccc(OC3CCN(S(=O)(=O)N(C)C)CC3)c2)C1 (stereo not given) | 1 | 87 | . | -1
CCN1CCN(Cc2ccc(NC(=O)c3cc(NC(=O)c4cc5cccc(OC)c5o4)cc(OC)c3)cc2C(F)(F)F)CC1 | 0 | 100 | . | 16
NC(Cc1ccc(Cl)cc1)c1csc(Nc2ccc(C(=O)NCCCO)cn2)n1 (stereo not given) | 2 | 100 | . | .
CCN(CC)S(=O)(=O)c1ccc(OC)c(NC(=O)c2ccc3c(c2)OCO3)c1 | -1 | 97 | 100 | 5
O=C(Cc1ccc(F)cc1)OCC(=O)N1CCN(S(=O)(=O)c2ccc(Cl)cc2)CC1 | 1 | 101 | . | -3
CCOc1ccc(Br)cc1C(=O)N/N=C/c1ccccn1 | 0 | 95 | . | 22
O=C(NCC(=O)N1CCOCC1)c1ccc(Br)o1 | 1 | 100 | . | 3
Cc1ccc(C)c(OCC(=O)OCc2csc(CC(=O)Nc3ccccc3C)n2)c1 | -1 | 102 | . | .
Cc1sc(N/N=C/c2cccs2)nc1-c1ccccc1 | 2 | 99 | 128 | 78*
COc1cccc(/C=N/n2c(-c3n[nH]c4c3CCC4)n[nH]c2=S)c1O | 1 | 98 | 103 | 24
COc1ccc(NC(=O)c2cc3ccccc3o2)cc1OC | 3 | 96 | . | -1
CCN(C(=O)COC(=O)c1oc2ccc(OC)cc2c1C)C1CCCCC1 | 1 | 102 | . | 3
O=C(Nc1cccc(F)c1)c1ccc(CSc2ccccc2)o1 | 1 | 105 | 107 | 5
FC(F)(F)c1ccc(-c2csc(-c3ccno3)n2)cc1 | 1 | 100 | . | 63*
COc1ccc(NC(=O)c2cccc(F)c2)cc1Cl | 2 | 95 | 97 | -2
Clc1ccc(-c2nc(NCCN3CCOCC3)c3ccccc3n2)cc1 | 5 | 101 | 101 | 63*
SMILES | GAA850 FXN act | ABCB6 inh MLPCN | STAT3 act | AHR act
CCOC(=O)c1c(-c2ccccc2)nc2c(C)cccn12 | 0 | 101 | 97 | 3
c1coc(-c2nnc(SCc3nc4ccccc4[nH]3)o2)c1 | -2 | 108 | 105 | 49*
Cc1cc(C)cc(Nc2c(F)c(F)c(F)c(F)c2C(=O)O)c1 | 1 | 108 | 105 | -1
Cn1nnnc1Sc1ncnc2scc(-c3ccsc3)c12 | -9 | 102 | . | 6
CCCCNC(=O)c1cc2c(C)cc(C)cc2[nH]1 | 0 | 96 | . | 55*
CC(C)(C)OC(=O)N[C@@H](C(=O)OC(C)(C)C)c1ccccc1 | 1 | 92 | . | 1
COc1cccc(C2=NOC(C(=O)Nc3c(C)n(C)n(-c4ccccc4)c3=O)C2)c1 (stereo not given) | 2 | 98 | . | -2
C=CC[C@H](CC(=O)N(CCO)Cc1ccccc1)C(=O)NCCOC(=O)[C@@H](CC=C)CC(=O)OC(C)(C)C | -2 | 99 | . | 1
Cc1ccc(C(=O)N/C(=C\c2cn(C)c3ccccc23)C(=O)OCCN(C)C)cc1 | 1 | 96 | . | 46
COc1cc(NC(=O)Nc2ccc3c(c2)OCO3)cc(OC)c1OC | 3 | 105 | 94 | 76*
Cc1ccc2nc(/C(C#N)=C\c3cc(C)n(-c4cccc([N+](=O)[O-])c4)c3C)[nH]c2c1 | 1 | 118 | 87 | 58*
CCOC(=O)c1sc(-c2ccc(F)cc2)cc1N | 7 | 109 | 104 | 6
Clc1ccc(-c2nc3cnccn3c2NC2CCCC2)cc1 | 1 | 97 | 99 | 51*
CN(C)/C=N/c1nc2nccc(-c3cccnc3)n2n1 | 0 | 100 | 104 | 58*
CC(=O)c1c(C)[nH]c(C2=NNC(=NCc3ccccc3)SC2)c1C | 1 | 142 | 108 | 8
Cc1nn(Cc2ccc(F)cc2)c(Cl)c1/C=N/NC(=O)c1cccnc1 | 4 | 91 | 97 | 52*
O=C(CNCc1ccccn1)Nc1ccc([N+](=O)[O-])cc1C(=O)Nc1ccccc1F | 1 | 87 | . | 75*
CNC(=S)c1cc(C(C)(C)C)c(O)c(C(C)(C)C)c1 | 1 | 97 | . | 0
O=C(NCCCn1ccnc1)c1ccc2ccccc2c1 | 1 | 93 | . | 60*
O=C(Cc1cccs1)Nc1nc2c(ccc3ccccc32)s1 | 0 | 86 | 159* | 60*
NC(=O)c1ccccc1NC(=O)CSc1cn[nH]n1 | 3 | 96 | . | 1
COc1cc2c(cc1NCc1ccc3c(c1)OCO3)oc1ccccc12 | 1 | 98 | 101 | 16
S=c1[nH]c(-c2ccccc2)cn1/N=C/c1cccc2ccccc12 | -1 | 97 | 89 | 99*
NNc1nc(-c2ccccc2)nc2sc3c(c12)CCCC3 | 0 | 108 | 139* | 75*
C=CCn1c(O)c(N=Nc2ccccc2)c2ccccc21 | 0 | 97 | . | 38
SMILES | GAA850 FXN act | ABCB6 inh MLPCN | STAT3 act | AHR act
O=C(NCCc1csc(-c2cccnc2)n1)c1cccc2ccccc12 | 0 | 97 | 92 | 57*
CC1=NN=C(c2ccccc2)C(c2c[nH]c3ccccc23)N1O (stereo not given) | 0 | 101 | 104 | 68*
Cc1ccc(NC(=O)c2cc(-c3ccc(C)o3)nc3ccccc23)cc1 | 7 | 95 | 97 | 57*
Brc1ccc(/C=N/Nc2ccc3ccccc3n2)cc1 | 7.8* | 110 | 99 | 69*
CCOc1ccc(CC2S/C(=N/N=C/c3ccco3)NC2=O)cc1 (stereo not given) | -2 | 105 | 93 | 2
Oc1[nH]c2ccccc2c1N=Nc1ccc(C(F)(F)F)cn1 | 1 | 94 | 111 | 55*
CCn1nc(C)c(/C=N\NC(=O)c2cccc(OC)c2)c1C | -2 | 98 | 94 | 49*
Cc1ccc2c(c1)c(-c1ccccc1)nc1nncn12 | 2 | 104 | 106 | 53*
CCN=c1scc(C)n1/N=C/c1cc(Br)c(O)c(OC)c1 | -1 | 80 | 99 | 49*
CN1CCN(/N=C/c2nc(-c3ccc(Cl)cc3)n3ccccc23)CC1 | 5 | 106 | 113 | 48*
